From ChEMBL document CHEMBL1240455, “Synthesis of 5-[alkoxy-(4-nitro-phenyl)-methyl]-uridines and study of their cytotoxic activity” (Eur J Med Chem, 2010)
Values after ≈ are worked out from the molar mass of the structure shown.

Experiments:
[1] = test system: Staphylococcus aureus; experiment: Antimicrobial activity against Staphylococcus aureus CCM 3953 after 24 hrs; type: functional; conditions: CCM 3953, 24 h
[2] = test system: CCRF-CEM; experiment: Induction of mitotic arrest in human CEM cells assessed as pH3Ser10 positive cells at 5 times IC50 concentration after 24 hrs by flow cytometry; type: functional
[3] = test system: CCRF-CEM; experiment: Cytotoxicity against human CEM cells after 72 hrs by MTT assay; type: functional, cell-based
Method in brief: (§1)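 Cells seeded at 2500–30,000 per well by cell type and pre-incubated 24 h at 37 °C, 5% CO2. Compounds dissolved in 10% DMSO, added as four-fold dilutions at time zero, tested in quadruplicate. Exposure 72 h at 37 °C, 5% CO2, 100% humidity. MTT then added for 1–4 h, formazan dissolved overnight at 37 °C, OD read at 540 nm. IC50 taken from dose-response curves relative to control wells.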

[4] = test system: CCRF-CEM; experiment: Inhibition of DNA synthesis in human CEM cells assessed as BrDU incorporation using propidium iodide staining at 5 times IC50 concentration after 24 hrs by flow cytometry; type: functional; parameters: scale not given: the % may be the effect or the level left
Method in brief: (§2)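 CEM cells exposed at 1× and 5× IC50 for 3, 6, 9 and 24 h, then pulsed with BrdU for 30 min at 37 °C. Cells fixed overnight in ice-cold 70% ethanol and DNA denatured in 2 M HCl for 30 min. Neutralised with 0.1 M sodium borate, then stained with anti-BrdU antibody, FITC secondary, and propidium iodide/RNase. Read by flow cytometry at 488 nm.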

[5] = test system: CCRF-CEM; experiment: Cell cycle arrest in human CEM cells assessed as accumulation at G0/G1 phase using propidium iodide staining at IC50 concentration after 24 hrs by flow cytometry; type: functional
[6] = test system: A549; experiment: Cytotoxicity against human A549 cells after 72 hrs by MTT assay; type: functional, cell-based; method in brief: as §1
[7] = test system: CCRF-CEM; experiment: Induction of apoptosis in human CEM cells using propidium iodide staining at IC50 concentration after 24 hrs by flow cytometry; type: functional
[8] = test system: CCRF-CEM; experiment: Cell cycle arrest in human CEM cells assessed as accumulation at S phase using propidium iodide staining at IC50 concentration after 24 hrs by flow cytometry; type: functional
[9] = test system: CCRF-CEM; experiment: Induction of apoptosis in human CEM cells using propidium iodide staining at 5 times IC50 concentration after 24 hrs by flow cytometry; type: functional
[10] = Cytotoxicity against human CEM-DNR-B cells after 72 hrs by MTT assay; type: functional, cell-based; method in brief: as §1
[11] = test system: K562; experiment: Cytotoxicity against human K562 cells after 72 hrs by MTT assay; type: functional, cell-based; method in brief: as §1
[12] = test system: Staphylococcus haemolyticus; experiment: Antimicrobial activity against Staphylococcus haemolyticus after 24 hrs; type: functional
Method in brief: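 MIC taken as the lowest concentration preventing bacterial growth after 24 h incubation at 37 °C. Strains came from the Czech Collection of Microorganisms or from clinical isolates of hospital patients.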

[13] = test system: CCRF-CEM; experiment: Inhibition of RNA synthesis in human CEM cells assessed as BrU incorporation using propidium iodide staining at IC50 concentration after 24 hrs by flow cytometry; type: functional; parameters: scale not given: the % may be the effect or the level left
Method in brief: (§3)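 RNA synthesis measured by flow cytometry of incorporated 5-bromouridine, detected with a cross-reacting anti-BrdU antibody. CEM cells exposed at 1× and 5× IC50 for 3, 6, 9 and 24 h and pulsed for 30 min at 37 °C before harvest. Fixed 15 min in 1% paraformaldehyde/0.05% NP-40 in PBS and stored at 4 °C at least overnight. Stained with primary and FITC secondary antibodies, 30 min each at room temperature.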

[14] = test system: CCRF-CEM; experiment: Inhibition of DNA synthesis in human CEM cells assessed as BrDU incorporation using propidium iodide staining at IC50 concentration after 24 hrs by flow cytometry; type: functional; parameters: scale not given: the % may be the effect or the level left; method in brief: as §2
[15] = test system: CCRF-CEM; experiment: Inhibition of RNA synthesis in human CEM cells assessed as BrU incorporation using propidium iodide staining at 5 times IC50 concentration after 24 hrs by flow cytometry; type: functional; parameters: scale not given: the % may be the effect or the level left; method in brief: as §3
[16] = test system: CCRF-CEM; experiment: Induction of mitotic arrest in human CEM cells assessed as pH3Ser10 positive cells at IC50 concentration after 24 hrs by flow cytometry; type: functional
[17] = test system: K562; experiment: Cytotoxicity against human paclitaxel-resistant K562 cells after 72 hrs by MTT assay; type: functional, cell-based; method in brief: as §1
[18] = test system: Enterococcus faecalis; experiment: Antimicrobial activity against Enterococcus faecalis CCM 4224 after 24 hrs; type: functional; conditions: CCM 4224, 24 h
[19] = test system: Staphylococcus aureus; experiment: Antimicrobial activity against methicillin-resistant Staphylococcus aureus after 24 hrs; type: functional
[20] = test system: CCRF-CEM; experiment: Cell cycle arrest in human CEM cells assessed as accumulation at G2/M phase using propidium iodide staining at IC50 concentration after 24 hrs by flow cytometry; type: functional

Compound	Activity [2] [%]	IC50 ([3]; Homo sapiens, CCRF-CEM, 72 h) [µM]	Activity [4] [%]	Activity [5] [%]	IC50 ([6]; Homo sapiens, A549, 72 h) [µM]	Activity [8] [%]	IC50 ([10]; Homo sapiens, 72 h) [µM]	IC50 ([11]; Homo sapiens, K562, 72 h) [µM]	Activity [13] [%]	Activity [14] [%]	Activity [15] [%]	Activity [16] [%]	IC50 ([17]; Homo sapiens, K562, 72 h) [µM]	Activity [20] [%]	IC50 ([3]; ccrf-cem) [µM]	IC50 ([6]; a549) [µM]	IC50 [10] [µM]	IC50 ([11]; k562) [µM]	IC50 ([17]; k562) [µM]	other results
CCCCCCCCOC(c1ccc([N+](=O)[O-])cc1)c1cn([C@@H]2O[C@H](CO)[C@@H](O)[C@H]2O)c(=O)[nH]c1=O (single isomer, unassigned; (+))	0.03	11.4	6.01	42.36	38.7	47.81	34.6	15.1	58.1	46.03	1.44	2.05	33.1	9.83	–	–	–	–	–	MIC [1]: 100 µM (≈ 50.8 µg/mL); Activity [7]: 7%; Activity [9]: 76%; MIC [12]: 200 µM (≈ 102 µg/mL); MIC [18]: 200 µM (≈ 102 µg/mL); MIC [19]: 100 µM (≈ 50.8 µg/mL)
CCCCCCOC(c1ccc([N+](=O)[O-])cc1)c1cn([C@@H]2O[C@H](CO)[C@@H](O)[C@H]2O)c(=O)[nH]c1=O (single isomer, unassigned; (-))	–	–	–	–	–	–	–	–	–	–	–	–	–	–	45.5	156	146	64.5	137	–
CCCCCCCCCOC(c1ccc([N+](=O)[O-])cc1)c1cn([C@@H]2O[C@H](CO)[C@@H](O)[C@H]2O)c(=O)[nH]c1=O (single isomer, unassigned; (-))	0.04	–	0.95	43.38	–	47.79	–	–	57.26	47.38	1.9	1.74	–	8.83	10	29.1	33.8	13	23.9	–
CCCCCCCOC(c1ccc([N+](=O)[O-])cc1)c1cn([C@@H]2O[C@H](CO)[C@@H](O)[C@H]2O)c(=O)[nH]c1=O (stereo in doubt; (+)7g)	–	–	–	–	39.8	–	104	33.6	–	–	–	–	42.8	–	12.8	–	–	–	–	–
CCCCCCOC(c1ccc([N+](=O)[O-])cc1)c1cn([C@@H]2O[C@H](CO)[C@@H](O)[C@H]2O)c(=O)[nH]c1=O (stereo in doubt; (+)-7f)	–	39.8	–	–	121	–	131	58.4	–	–	–	–	141	–	–	–	–	–	–	–
